Assay results: the array DNA melting data of Ke et al. (doi:10.1101/2024.01.08.574731)

Legend:
[1] = melting temperature; fluorescence melt of hairpins on a sequencing array, two-state fit, raised by 9.35 °C to match UV melts; conditions: sodium 0.088 M
Procedure, shortened: (§1)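 Folding enthalpy and melting temperature come from bootstrapped two-state fits to Cy3 fluorescence of library hairpins carrying annealed Cy3 and quencher oligos on a sequenced MiSeq flow cell. Imaging was done in 50 mM Na-HEPES pH 8.0, 25 mM NaCl, stepping by 2.5 °C up to 60 °C, and signals were normalised to pre-quench Cy3 and to control constructs. Results of four replicates were combined by inverse variance, and fitted temperatures were raised by 9.35 °C to match UV melts.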

[2] = folding enthalpy; higher = less favourable; fluorescence melt of hairpins on a sequencing array, two-state fit; conditions: sodium 0.088 M
Procedure, shortened: as §1

Sequence | Tm [1] | folding enthalpy [2]
GTCTCTGGAAACAGAGAC (((((((....))))))) | 62.8 °C | -42.5 kcal/mol
GTGAACGAAAGTTACAC ((((((....))).))) | 38.8 °C | -17.7 kcal/mol
GATAACGAAAGTTAGATC ((((((....)))..))) | 35.3 °C | -16.8 kcal/mol
GACAGTGGAAACACTATC ((.((((....)))).)) | 29.5 °C | -15.9 kcal/mol
GCCGGTCGAAAGACGGC (((.(((....)))))) | 67.6 °C | -30.1 kcal/mol
GTGTTCGAAAGAATCAC ((((((....))).))) | 41.5 °C | -28.2 kcal/mol
GATCGACCAATCGATC ((((((....)))))) | 49 °C | -34.2 kcal/mol
GGACAGCGAAAGCTTTCC (((.(((....))).))) | 48.3 °C | -29.6 kcal/mol
GACTGGCGAAAGCCGTC (((.(((....)))))) | 67 °C | -11.5 kcal/mol
GCCTCGCGAAAGCCGGGC (((..((....))..))) | 55.8 °C | -22.5 kcal/mol
GGAGTTGGAAACGATTCC (((.(.(....).).))) | 40.8 °C | -19.6 kcal/mol
GTAGATGGAAACATCTGC (.(((((....))))).) | 45.6 °C | -20.8 kcal/mol
GGTATTCGAAAGAAACC (((.(((....)))))) | 31.7 °C | -16.9 kcal/mol
CTCGGGAAACCGAG (((((....))))) | 56.1 °C | -23.9 kcal/mol
GAAAGACGAAAGTCGTTC (((.(((....))).))) | 46 °C | -15.1 kcal/mol
GGAGACGAAAGTCCGTCC ((((((....)))..))) | 32.5 °C | -12.4 kcal/mol
GATCGTGACAACGATC ((((((....)))))) | 63.5 °C | -38.4 kcal/mol
GGGATCGAAAGATGACCC ((((((....)))..))) | 33.6 °C | -27.8 kcal/mol
GCGGGGGTCCGC ((((....)))) | 61.7 °C | -22.6 kcal/mol
GCAATGCGAAAGCCATGC (((..((....))..))) | 37.8 °C | -18.3 kcal/mol
GATCGGCGTTCCGATC ((((((....)))))) | 56.3 °C | -39.3 kcal/mol
GATCTTGACAAGATC ((((((...)))))) | 46.1 °C | -38.6 kcal/mol
GGGGCCGCGAAAGCGCCC (((..(((....)))))) | 66 °C | -11 kcal/mol
GGTATGGGAAACTATGCC ((.((.(....).)).)) | 30.9 °C | -23.7 kcal/mol

Sequence | Tm [1] | folding enthalpy [2]
GATCATTCTATGATC ((((((...)))))) | 50.7 °C | -33.7 kcal/mol
GATCGGCCAGCCGATC ((((((....)))))) | 65.9 °C | -36.8 kcal/mol
GATACGAAAGTATC (((((....))))) | 56.6 °C | -32.2 kcal/mol
GCTCTCGAAAGAGTAAGC ((((((....)))..))) | 39.7 °C | -22.6 kcal/mol
GATCCCGGTCGGGATC ((((((....)))))) | 66.1 °C | -35.5 kcal/mol
GGTACTGGAAACAATACC ((((.((....)).)))) | 26.7 °C | -12 kcal/mol
GGGTTGACGAAAGTCCCC (((..(((....)))))) | 42.5 °C | -20.6 kcal/mol
GCACACCGAAAGGTTGC (((.(((....)))))) | 53.6 °C | -28.6 kcal/mol
GCTGGCGAAAGCCGCAGC ((((((....)))..))) | 52.4 °C | -12.9 kcal/mol
GATCGTATGACGATC ((((((...)))))) | 55.6 °C | -34 kcal/mol
GCGTTTCTACGC ((((....)))) | 53.8 °C | -23.3 kcal/mol
GGTATCGAAAGATATACC ((((((....)))..))) | 34 °C | -19.7 kcal/mol
GCAAAGCGAAAGCTGTGC (((.(((....))).))) | 54.4 °C | -41.6 kcal/mol
GCTTGGCGAAAGCAGAGC (((..((....))..))) | 54 °C | -18.2 kcal/mol
GGATGCGAAAGCAAGTCC ((((((....)))..))) | 35.5 °C | -13.7 kcal/mol
GATCCCCCGAGGGATC ((((((....)))))) | 62.1 °C | -34.6 kcal/mol
GCCCCGCGAAAGCTGTGC ((.(.((....)).).)) | 30.4 °C | -12.1 kcal/mol
GACGACGAAAGTCAAGTC ((((((....)))..))) | 45.9 °C | -23.8 kcal/mol
GTGAATGGAAACATTCGC (.(((((....))))).) | 49.9 °C | -25.4 kcal/mol
GACCAGCGAAAGCTGTC (((.(((....)))))) | 45 °C | -11.3 kcal/mol
GCAGCCGCGAAAGCGTGC (((..(((....)))))) | 48.4 °C | -8.84 kcal/mol
GATCTGGCGTCAGATC ((((((....)))))) | 50.9 °C | -31.8 kcal/mol
GTCCCCGAAAGGGACGAC ((((((....)))..))) | 69.3 °C | -18 kcal/mol
GATCGGCCTACCGATC ((((((....)))))) | 57.9 °C | -36.5 kcal/mol

Sequence | Tm [1] | folding enthalpy [2]
GCAAAGGCGAAAGCCTGC (((..(((....)))))) | 54.6 °C | -14.9 kcal/mol
GTGTATGGAAACATACGC (.(((((....))))).) | 48.5 °C | -20.1 kcal/mol
GTGCCCGAAAGGGGACAC ((((((....)))..))) | 67 °C | -12.2 kcal/mol
GCCCCGCGAAAGCCGGGC ((((.((....)).)))) | 66.4 °C | -18.3 kcal/mol
GCGTGGCGAAAGCCTAGC ((..(((....)))..)) | 59.5 °C | -20.2 kcal/mol
GATCCCATAGGGGATC ((((((....)))))) | 60.4 °C | -32.9 kcal/mol
GGTCGCGAAAGCGTACC ((((((....))).))) | 62 °C | -21.2 kcal/mol
GTACTGGGAAACCGGTAC ((((.((....)).)))) | 50.1 °C | -35.3 kcal/mol
GCCTAGCGAAAGCTGTGC ((..(((....)))..)) | 41.2 °C | -13 kcal/mol
GTACATCGAAAGATCTAC (((.(((....))).))) | 25.1 °C | -10.2 kcal/mol
GTCAACGAAAGTTGAC ((((((....)))))) | 68.9 °C | -37.4 kcal/mol
CGTGCGGAAACGCGGACG ((((((....)))..))) | 47 °C | -19.2 kcal/mol
GGCCGCGGAAACACGGCC (((((.(....).))))) | 66.1 °C | -45.4 kcal/mol
GGATTGGGAAACTGATCC ((((..(....)..)))) | 34.4 °C | -28.1 kcal/mol
GTCCACGAAAGTGTGAC ((((((....))).))) | 50.4 °C | -22.4 kcal/mol
GAGACAGGAAACTGCCTC (((.(((....))).))) | 42.3 °C | -39.7 kcal/mol
GGTGATCCGAAAGGAACC (((..(((....)))))) | 33.2 °C | -18.7 kcal/mol
GTTGTGGGAAACTACGAC ((.((.(....).)).)) | 33.8 °C | -14.3 kcal/mol
GATCTTGGAAACAAGATC (((((((....))))))) | 55.9 °C | -42.3 kcal/mol
GAACCACGAAAGTGATTC (((.(((....))).))) | 43.7 °C | -23.9 kcal/mol
GCATTCGAAAGAAGCTGC ((((((....)))..))) | 40.8 °C | -23.5 kcal/mol
GGTTCCGGAAACGAAACC ((((.((....)).)))) | 42.9 °C | -24.8 kcal/mol
GGTCCCGAAAGGGTCACC ((((((....)))..))) | 39.4 °C | -12.2 kcal/mol
GATCCTTGGAGGATC ((((((...)))))) | 50.4 °C | -42 kcal/mol

Sequence | Tm [1] | folding enthalpy [2]
GGCATGACGAAAGTCGCC (((..(((....)))))) | 52.6 °C | -28.3 kcal/mol
GCTTGGCGAAAGCGAGGC ((.(.((....)).).)) | 43.3 °C | -15.3 kcal/mol
GCCTAGCGAAAGCTCAGC ((..(((....)))..)) | 34.7 °C | -14.6 kcal/mol
GCGTCTATACGC ((((....)))) | 54.6 °C | -25 kcal/mol
GGAGATCGAAAGATATCC (((.(((....))).))) | 49.6 °C | -43.2 kcal/mol
GTGCGCTCGAAAGAGCAC (((..(((....)))))) | 59.9 °C | -14.1 kcal/mol
GATCCTGCTTAGGATC ((((((....)))))) | 52.4 °C | -42.9 kcal/mol
ACTCCGAAAGGAGT (((((....))))) | 68.8 °C | -20.5 kcal/mol
GTTCCCCGAAAGGGTAAC (((.(((....))).))) | 40.9 °C | -19.9 kcal/mol
GATGTCGCGAAAGCGATC (((..(((....)))))) | 31.1 °C | -8.5 kcal/mol
GATCCAGGGCTGGATC ((((((....)))))) | 52.4 °C | -38.3 kcal/mol
GCTCGACCGAAAGGTAGC (((..(((....)))))) | 39 °C | -13.8 kcal/mol
GATCAGCTTCCTGATC ((((((....)))))) | 49.6 °C | -44.1 kcal/mol
GGCCTGGGAAACTGGGCC ((((..(....)..)))) | 54.7 °C | -38 kcal/mol
GGAACTGCGAAAGCATCC (((..(((....)))))) | 24.6 °C | -6.59 kcal/mol
GCTAGGCGAAAGCTGAGC (((..((....))..))) | 53.6 °C | -18.2 kcal/mol
GATCACTTGCGTGATC ((((((....)))))) | 55.9 °C | -40.7 kcal/mol
GCGAGGGATCGC ((((....)))) | 52.1 °C | -16.6 kcal/mol
GTAGCGCGAAAGCGTAC (((.(((....)))))) | 44 °C | -10.8 kcal/mol
GGAAATCGAAAGATCTCC (((.(((....))).))) | 34.9 °C | -26.1 kcal/mol
GAAGCCGAAAGGCGCTTC ((((((....)))..))) | 56.2 °C | -14.1 kcal/mol
